Assay results: EPA's CvTdb concentration-time database

Assays:
rat [1] = assay: concentration in blood after dosing; negative times count back from the end of exposure; conditions: inhalation
rat [2] = assay: concentration in blood after dosing; conditions: dosed: toluene, 3000 ppm, dermal, duration: 4 hr, male, F344
rat [3] = assay: concentration in blood after dosing; conditions: dosed: toluene, 3000 ppm, dermal, duration: 4 hr, male, F344; remark: listed apart in the source
human [4] = assay: concentration in Capillary Blood after dosing; conditions: dosed: toluene, 200 mg/m^3, inhalation, duration: 2 hr, male
Summary of the method: (§1)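 Sampling and analytical methods are those of each source and frequently went unreported. The concentration-versus-time and amount-versus-time points were compiled from published in vivo toxicokinetic studies and two structured collections. Most were digitised from plot screenshots with WebPlotDigitizer, with others copied from tables, in the reported units.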

rat [5] = assay: concentration in blood after dosing; conditions: dosed: toluene, 3000 ppm, dermal, duration: 4 hr, male, F344; remark: listed apart in the source
rat [6] = assay: concentration in blood after dosing; conditions: dosed: toluene, 3000 ppm, dermal, duration: 4 hr, male, F344; remark: listed apart in the source
rat [7] = assay: concentration in blood after dosing; conditions: dosed: toluene, 3000 ppm, dermal, duration: 4 hr, male, F344; remark: listed apart in the source
human [8] = assay: concentration in blood after dosing; conditions: dosed: toluene, 100 ppm, dermal, duration: 30 min, person
Summary of the method: as §1

rat [9] = assay: concentration in blood after dosing; conditions: dosed: toluene, 3000 ppm, dermal, duration: 4 hr, male, F344; remark: listed apart in the source
human [10] = assay: concentration in expired air after dosing; negative times count back from the end of exposure; conditions: dosed: vinyl chloride, 2.5 ppm, inhalation
Summary of the method: as §1

CC(C)O [isopropanol]
rat [1], dosed: isopropanol, duration: 360 min
Conditions	concentration in blood [mg/L]
0.3018 h, 476 ppm	26
0.31 h, 4960 ppm	738
0.5307 h, 476 ppm	18.3
0.5409 h, 4960 ppm	647
1.039 h, 476 ppm	12.2
1.102 h, 4960 ppm	552
1.98 h, 476 ppm	6.11
2.098 h, 4960 ppm	367
3.047 h, 476 ppm	6.11
3.117 h, 4960 ppm	240
5.995 h, 476 ppm	1.53
6.019 h, 4960 ppm	67.2
12.07 h, 4960 ppm	12.2
98 s, 4960 ppm	871

concentration in blood [mg/L], rat [1], dosed: isopropanol, duration: 360 min, during exposure
Conditions	-195 s	-5.546 h	-5.517 h	-5.06 h	-4.913 h	-3.002 h	-2.938 h
476 ppm	32.1	–	7.64	12.2	–	21.4	–
4960 ppm	–	141	–	–	241	–	544

Cc1ccccc1 [toluene]
Conditions	concentration in Capillary Blood [µmol/L]	concentration in blood
human [4], 0.1631 h	5.87	–
human [4], 0.2703 h	6.73	–
human [4], 0.5028 h	8.25	–
human [4], 0.7659 h	9.11	–
human [4], 1.003 h	9.63	–
human [4], 1.104 h	9	–
human [4], 1.493 h	10.3	–
human [4], 1.737 h	10.3	–
human [4], 1.969 h	10.4	–
human [4], 2.075 h	4.98	–
human [4], 2.15 h	4.31	–
human [4], 2.236 h	4.01	–
human [4], 2.514 h	3.21	–
human [4], 3.028 h	1.54	–
human [4], 3.361 h	1.33	–
human [4], 3.69 h	1.22	–
human [4], 4.023 h	1.05	–
human [4], 4.349 h	0.959	–
human [4], 4.444 h	0.711	–
human [4], 4.673 h	0.867	–
human [4], 5.349 h	0.763	–
human [4], 5.678 h	0.671	–
human [4], 5.993 h	0.632	–
human [4], 334 s	4.06	–
human [8], 0.2477 h	–	0.51 µmol/L
human [8], 0.499 h	–	1.72 µmol/L
human [8], 0.7454 h	–	1.62 µmol/L
human [8], 0.9948 h	–	1.21 µmol/L
human [8], 1.5 h	–	0.941 µmol/L
human [8], 2.49 h	–	0.655 µmol/L
human [8], 3.495 h	–	0.453 µmol/L
rat [2], 0.5 h	–	1.23 µg/mL
rat [2], 1 h	–	2.72 µg/mL
rat [2], 2 h	–	4.56 µg/mL
rat [2], 3 h	–	5.16 µg/mL
rat [2], 4 h	–	5.84 µg/mL
rat [3], 0.5 h	–	4.53 µg/mL
rat [3], 1 h	–	5.23 µg/mL
rat [3], 2 h	–	5.47 µg/mL
rat [3], 3 h	–	6.61 µg/mL
rat [3], 4 h	–	6.64 µg/mL
rat [5], 0.5 h	–	2.91 µg/mL
rat [5], 1 h	–	5.54 µg/mL
rat [5], 2 h	–	6.83 µg/mL
rat [5], 3 h	–	8.23 µg/mL
rat [5], 4 h	–	8.24 µg/mL
rat [6], 0.5 h	–	4.12 µg/mL
rat [6], 1 h	–	1.33 µg/mL
rat [6], 2 h	–	8.44 µg/mL
rat [6], 3 h	–	10.1 µg/mL
rat [6], 4 h	–	12.1 µg/mL
rat [7], 0.5 h	–	1.83 µg/mL
rat [7], 1 h	–	3.67 µg/mL
rat [7], 2 h	–	5.07 µg/mL
rat [7], 3 h	–	5.76 µg/mL
rat [7], 4 h	–	7.03 µg/mL
rat [9], 0.5 h	–	2.16 µg/mL
rat [9], 1 h	–	3.52 µg/mL
rat [9], 2 h	–	5.47 µg/mL
rat [9], 3 h	–	4.8 µg/mL
rat [9], 4 h	–	7.39 µg/mL

rat [1], dosed: toluene, 100 ppm, duration: 2 hr, male, Wistar
Conditions	concentration in blood [µmol/L]
0.996 h	2.6
2.004 h	1.52

rat [1], dosed: toluene, 100 ppm, duration: 2 hr, male, Wistar, during exposure
Conditions	concentration in blood [µmol/L]
-20 s	8.21
-1.759 h	5.58
-1.503 h	6.41
-1.005 h	6.95
-0.5053 h	9.06

C=CCl [vinyl chloride]
concentration in expired air [ppm], human [10]
Conditions	duration: 0.25 hr	duration: 0.5 hr
2 s	1.88	–
4 min	0.0581	–
31 s	0.564	–
60 s	–	0.375
64 s	0.271	–
121 s	0.13	0.217
179 s	–	0.198
180 s	0.118	–
237 s	–	0.156
298 s	–	0.145
299 s	0.0432	–

concentration in expired air [ppm], human [10], during exposure
Conditions	duration: 0.25 hr	duration: 0.5 hr
-299 s	1.81	–
-298 s	–	1.63
-241 s	–	1.74
-238 s	1.84	–
-180 s	1.88	–
-122 s	–	1.77
-119 s	1.84	–
-61 s	–	1.7
-59 s	1.96	–
-11 min	1.68	1.81
-8 min	1.64	–
-7 min	–	1.7
-3 min	–	1.79
-0.4831 h	–	1.29
-0.4663 h	–	1.4
-0.4502 h	–	1.63
-0.4157 h	–	1.7
-0.3827 h	–	1.77
-0.3489 h	–	1.79
-0.316 h	–	1.77
-0.2823 h	–	1.86
-0.2493 h	–	1.45
-0.2413 h	0.701	–
-0.2343 h	1.27	–
-0.224 h	1.59	–
-0.2163 h	–	1.86
-0.2158 h	1.57	–
-0.2001 h	1.62	–
-0.1659 h	1.79	–
-0.1496 h	–	1.7
-0.1491 h	1.72	–
-0.1161 h	1.84	–
-0.1003 h	1.79	–
-0 s	–	1.57
